In the library only some 2.2% were active in any assay of this set; here they are far more common.
TRAIL sens C8 = caspase-8 TRAIL sensitization | AID 624354 | NB7+C8 cells + TRAIL, ATPlite viability luminescence | inhibition (viability loss, TRAIL sensitization), % at 10 µM | hit rate 1% among 360,000;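 active means compounds causing at least 50% loss of cell viability in the single-dose screen, relative to plate controls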
PPC-1+TRAIL kill = compounds killing PPC-1 cancer cells with TRAIL present (potentiator screen, no TRAIL-free arm) | PPC-1 cells + TRAIL, ATPLite viability luminescence | hit rate 0.41% among 220,000 | cell killing (% activity), % at 4 µM or 5 µM;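 active means cell killing above 50% in the first pass at 4 µM, then a duplicate retest at 5 µM averaging 50% or more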;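 further: plate controls were cells with TRAIL plus DMSO for no effect and medium-only wells lacking cells for full effect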
STAT3 inh = reduces IL-6 driven STAT3 reporter signal. hit rate 0.89% among 190,000. inhibition, % at 5.5 µM. U3A cells, IL-6 STAT3-luciferase reporter, luminescence; host cell line lacks STAT1;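 active means inhibition above the mean inhibition across all screened compounds plus 3 SD, cut at about 44% in these data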;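 further: 0% = DMSO only wells and 100% = 100 µM nifuroxazide control wells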
HSP90 inh = inhibitors of HSP90 luciferase refolding in rabbit reticulocyte lysate | luciferase refolding luminescence, 3 h | AID 1789 | inhibition, % at 5.6 µM | hit rate 0.91% among 290,000;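 active means inhibition above the screen-wide mean plus 3 SD, computed separately per campaign, cut at about 16% in these data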;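 further: 0% = DMSO wells and 100% = 60 µM geldanamycin wells; inhibitors lower the luminescence because luciferase stays unfolded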
FLuc act counter = firefly luciferase counter-screen for stimulation assays | P08659 | ATPlite luciferase biochemical, luminescence, 10 min; 0 = ATP-free wells, 1 = DMSO control | activation factor at 10 µM | 200,000 tested, under 10 active | AID 1027;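 active means luciferase activation factor, scaled between plate controls, of at least 2 with compound at 10 µM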
Target sequence (P08659 whole entry, looked up): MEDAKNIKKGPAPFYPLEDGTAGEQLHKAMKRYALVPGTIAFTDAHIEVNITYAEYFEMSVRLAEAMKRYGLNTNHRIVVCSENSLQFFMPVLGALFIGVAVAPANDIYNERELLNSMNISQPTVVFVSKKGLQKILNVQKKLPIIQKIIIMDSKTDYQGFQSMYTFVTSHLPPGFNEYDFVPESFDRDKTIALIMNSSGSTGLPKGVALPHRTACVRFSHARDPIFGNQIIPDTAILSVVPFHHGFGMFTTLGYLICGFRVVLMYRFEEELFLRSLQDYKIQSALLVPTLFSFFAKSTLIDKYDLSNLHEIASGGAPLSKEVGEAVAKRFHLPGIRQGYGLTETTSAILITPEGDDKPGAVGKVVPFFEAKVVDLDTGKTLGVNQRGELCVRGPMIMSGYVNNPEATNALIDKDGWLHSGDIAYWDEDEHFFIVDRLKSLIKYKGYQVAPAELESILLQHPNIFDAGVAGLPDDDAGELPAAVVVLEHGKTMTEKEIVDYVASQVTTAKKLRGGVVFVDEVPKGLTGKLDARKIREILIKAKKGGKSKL
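Assay system: Luciferase/luciferin detection reagent, cell-free biochemical luciferase assay / Read-out: luciferase activation / Benchmarks: No-ATP low control, compound-free enzyme-plus-ATP high control / Medium: PBS buffer for ATP / Detection: luminescence measurement of luciferase light output / Schedule: 10 min at ambient temperature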
FLuc inh counter = counter-screen for luciferase assay inhibitors: firefly luciferase inhibition; hit rate 1.5% among 200,000; P08659; ATPLite firefly luciferase biochemical luminescence, 10 min; inhibition, % at 10 µM;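 active means inhibition above about 50% when tested at 10 µM, limit read from the data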
PPC1 cytotox = PPC-1 cell cytotoxicity | hit rate 50% among 1,200 | shares compounds with PPC-1+TRAIL kill | PPC-1 viability, ATPlite luminescence, overnight | cytotoxicity, % at 5 µM | AID 1447;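 active means reconfirmed compounds whose average cytotoxicity reaches 50% or more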;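 further: 0% = DMSO-treated cells and 100% = wells holding medium but no cells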
An asterisk follows results filed as active.

For COc1ccc(C(=O)N/N=C/c2ccc(OC)c(COc3ccc(F)cc3)c2)cc1 the results were TRAIL sens C8 -7 and HSP90 inh 1.
`CCc1c(C)sc(NC(=O)c2cc(CC(C)C)on2)c1C#N` gave TRAIL sens C8 -3, PPC-1+TRAIL kill 2, STAT3 inh 21, HSP90 inh 1, FLuc act counter 1.1, FLuc inh counter -8 and PPC1 cytotox -1.
For N/C(=N\OC(=O)c1ccc(Cl)cc1Cl)c1ccccn1 the results were TRAIL sens C8 90*, PPC-1+TRAIL kill 90*, STAT3 inh 86*, HSP90 inh 91*, FLuc act counter 0, FLuc inh counter 95* and PPC1 cytotox 89*.
For COC(=O)CSc1nc2cc(OC)ccc2cc1C#N the results were TRAIL sens C8 71*, PPC-1+TRAIL kill 69*, STAT3 inh 14, HSP90 inh 2, FLuc act counter 0.9, FLuc inh counter 6 and PPC1 cytotox 63*.
`CC1CCCCC1NC(=O)c1cc(S(=O)(=O)N2CCCCC2)ccc1N1CCOCC1` (stereo unspecified) gave TRAIL sens C8 -2.
Screening Cc1ccc(-c2cc(C(=O)N/N=C\c3cnn(C)c3C)c3ccccc3n2)cc1C returned TRAIL sens C8 46, PPC-1+TRAIL kill 53*, STAT3 inh -15, HSP90 inh 1, FLuc act counter 0.5, FLuc inh counter 50 and PPC1 cytotox 45.
For CCCn1c(N)c(C(=O)CSc2nnc(Cc3cccs3)n2C2CC2)c(=O)n(C)c1=O the results were TRAIL sens C8 -6.
Screening Cc1ccc(C(=O)Nc2cccc(-c3ccc(N4CCOCC4)nn3)c2)cc1 returned TRAIL sens C8 44.
`CCOc1ccc(C(=O)NCC(=O)OCCN2C(=O)c3ccccc3C2=O)cc1OCC` gave TRAIL sens C8 -8.
`O=C(CN1CCN(c2cccc(Cl)c2)CC1)c1ccc(O)cc1O` gave TRAIL sens C8 3 and HSP90 inh -2.
O=C(/C=C/c1ccc([N+](=O)[O-])cc1)c1cccs1 was read as TRAIL sens C8 25, PPC-1+TRAIL kill 19 and HSP90 inh 0.
`COc1ccc(OC)c(NC(=O)CSc2nnc(Cn3nnc4ccccc43)n2C)c1` gave TRAIL sens C8 -6, PPC-1+TRAIL kill 13, STAT3 inh 10, HSP90 inh -2, FLuc act counter 1.1 and FLuc inh counter -5.
For CCCCOc1ccc(N2C(N)=NC(N)=NC23CCCCC3)cc1 the results were TRAIL sens C8 9 and HSP90 inh 0.
For CS(=O)(=O)c1ccc2nc(NC(=O)CN3C(=O)C4CC=CCC4C3=O)sc2c1 (stereo unspecified) the results were TRAIL sens C8 3, PPC-1+TRAIL kill 8, STAT3 inh 9, HSP90 inh 2, FLuc act counter 1 and FLuc inh counter -4.
CC(=O)Nc1sc(NC(=O)c2ccccc2)nc1-c1cccs1 was read as TRAIL sens C8 10, PPC-1+TRAIL kill 2, STAT3 inh 7, HSP90 inh -2, FLuc act counter 1.1 and FLuc inh counter -6.
For O=C(O)C1CCCCC1C(=O)NCCc1ccccc1 (stereo unspecified) the results were TRAIL sens C8 -5, PPC-1+TRAIL kill 8, STAT3 inh 15, HSP90 inh 1, FLuc act counter 1.1, FLuc inh counter -7 and PPC1 cytotox 6.
Cc1cc(C(=O)CN2C(=O)C3CC=CCC3C2=O)c(C)n1-c1ccccc1 (stereo unspecified) was read as TRAIL sens C8 63*, PPC-1+TRAIL kill 49, STAT3 inh 18, HSP90 inh 9, FLuc act counter 0.3, FLuc inh counter 74* and PPC1 cytotox 53*.
Screening COc1cccc2sc(Nc3nc(-c4ccccn4)cs3)nc12 returned TRAIL sens C8 28, PPC-1+TRAIL kill 26, STAT3 inh -32, HSP90 inh -1, FLuc act counter 0.9, FLuc inh counter 6 and PPC1 cytotox 30.
For COc1cc(/C=C2\CCc3c2nc2ccccc2c3C(=O)O)cc(OC)c1OC the results were TRAIL sens C8 57*, PPC-1+TRAIL kill 52*, HSP90 inh 1 and PPC1 cytotox 54*.
Screening COc1cccc(Cn2c(NCc3ccccn3)nc3c2c(=O)n(C)c(=O)n3C)c1 returned STAT3 inh 3 and HSP90 inh -1.
CCCc1ccc(C(=O)NC(=O)c2ccccc2O)cc1 was read as TRAIL sens C8 74*, PPC-1+TRAIL kill 61*, HSP90 inh 0 and PPC1 cytotox 61*.
For Cc1cccc(C(O)c2ncc(-c3ccc(Cl)cc3)[nH]2)c1C (stereo unspecified) the results were TRAIL sens C8 -13.
`Cc1ccc(-n2c(C)cc(C(=O)NS(=O)(=O)c3ccc(C)cc3)c2C)cc1` gave TRAIL sens C8 -9, PPC-1+TRAIL kill 14, STAT3 inh -23, HSP90 inh 0, FLuc act counter 1 and FLuc inh counter -2.
C/C(=N\NC(=O)c1cccs1)c1ccncc1 was read as TRAIL sens C8 0 and HSP90 inh -3.
Screening O=C(CN(C1CCCCC1)S(=O)(=O)c1ccccc1)NCC1CCCO1 (stereo unspecified) returned TRAIL sens C8 -13 and HSP90 inh 2.
`N#CCCn1c(SCC(=O)Nc2ccc(N3CCOCC3)cc2)nc2ccccc21` gave TRAIL sens C8 3, PPC-1+TRAIL kill -3, STAT3 inh -4, HSP90 inh -5, FLuc act counter 1 and FLuc inh counter 1.
Screening COc1ccc(-c2cc(=O)c3cc(O)ccc3o2)cc1 returned TRAIL sens C8 32, PPC-1+TRAIL kill 19, HSP90 inh 2, FLuc act counter 0.5, FLuc inh counter 54* and PPC1 cytotox 29.
`COc1ccc(C(=O)N/N=C/c2ccccn2)cc1OC` gave TRAIL sens C8 -3, PPC-1+TRAIL kill 7, STAT3 inh -2, HSP90 inh 4, FLuc act counter 1 and FLuc inh counter 0.
`CN1C(=O)C(C(=O)Nc2ccccc2F)c2ccccc21` (stereo unspecified) gave TRAIL sens C8 -5, PPC-1+TRAIL kill 22, STAT3 inh 17, HSP90 inh -1, FLuc act counter 0.8 and FLuc inh counter 23.
For CCOc1ccccc1C(=O)NCC(=O)NCCSc1ccc(Br)cc1 the results were TRAIL sens C8 9.
`COc1ccc(-c2ccc(SC)nn2)cc1` gave TRAIL sens C8 86*, PPC-1+TRAIL kill 77*, STAT3 inh 84*, HSP90 inh 43*, FLuc act counter 0.1, FLuc inh counter 94* and PPC1 cytotox 69*.
